Test results: ChEMBL document CHEMBL2034978, “Synthesis and evaluation of curcumin-related compounds for anticancer activity” (Eur J Med Chem, 2012)

Tests used:
Format in all cases: functional, cell-based
PC-3 = assay: Cytotoxicity against human PC3 cells after 72 hrs by MTT assay; settings: PC-3, 72 h
Outline: (§1)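 Seeded at 0.2 × 10⁵ cells/ml, grown 24 h, then exposed 72 h to a range of concentrations (upper limit 30). MTT read-out: formazan dissolved in DMSO, absorbance at 540 nm, growth expressed as percent of DMSO-treated cells.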

PANC-1 = assay: Cytotoxicity against human PANC1 cells after 72 hrs by MTT assay; settings: PANC-1, 72 h; outline: as §1
HT-29 = assay: Cytotoxicity against human HT-29 cells after 72 hrs by MTT assay; settings: HT-29, 72 h; outline: as §1

COc1ccc(/C=C/C(=O)/C=C/c2ccc(OC)cc2)cc1
IC50 (PC-3): 11.2 µM | IC50 (PANC-1): 14 µM | IC50 (HT-29): 11.3 µM

COc1cc(/C=C2\CCC/C(=C\c3ccc(O)c(OC)c3)C2=O)ccc1O [CYCLOVALONE]
IC50 (PC-3): 5.89 µM | IC50 (PANC-1): 4.43 µM | IC50 (HT-29): 3.73 µM

O=C1/C(=C/c2ccccn2)CCC/C1=C\c1ccccn1
IC50 (PC-3): 1.28 µM | IC50 (PANC-1): 1.3 µM | IC50 (HT-29): 1.43 µM

COc1cc(/C=C/C(=O)/C=C/c2cc(OC)c(OC)c(OC)c2)cc(OC)c1OC
IC50 (PC-3): 4.63 µM | IC50 (PANC-1): 3.38 µM | IC50 (HT-29): 1.68 µM

O=C(/C=C/c1ccc(Cl)cc1)/C=C/c1ccc(Cl)cc1
IC50 (PC-3): 16.7 µM | IC50 (PANC-1): 14.1 µM | IC50 (HT-29): 10.9 µM

O=C1C(=Cc2ccc(O)cc2)CSCC1=Cc1ccc(O)cc1
IC50 (PC-3): 8.23 µM | IC50 (PANC-1): 12 µM | IC50 (HT-29): 4.27 µM

COc1cc(/C=C2\CC/C(=C\c3cc(OC)c(OC)c(OC)c3)C2=O)cc(OC)c1OC
IC50 (PC-3): 16.4 µM | IC50 (PANC-1): 18.8 µM | IC50 (HT-29): 12.7 µM

COc1cc(/C=C2\CCC/C(=C\c3cc(OC)c(OC)c(OC)c3)C2=O)cc(OC)c1OC
IC50 (PC-3): 6.17 µM | IC50 (PANC-1): 9.66 µM | IC50 (HT-29): 4.23 µM

COc1ccc(/C=C2\COC/C(=C\c3ccc(OC)cc3)C2=O)cc1
IC50 (PC-3): 6.12 µM | IC50 (PANC-1): 7.63 µM | IC50 (HT-29): 6.05 µM

O=C1/C(=C/c2ccc(O)cc2)CC/C1=C\c1ccc(O)cc1
IC50 (PC-3): 22.9 µM | IC50 (PANC-1): > 30 µM | IC50 (HT-29): 21.4 µM

O=C1/C(=C/c2cccnc2)CC/C1=C\c1cccnc1
IC50 (PC-3): 6.97 µM | IC50 (PANC-1): 6.22 µM | IC50 (HT-29): 5.54 µM

COc1ccc(/C=C2\CC/C(=C\c3ccc(OC)cc3)C2=O)cc1
IC50 (PC-3): 25.8 µM | IC50 (PANC-1): > 30 µM | IC50 (HT-29): 23 µM

O=C1/C(=C/c2cccnc2)COC/C1=C\c1cccnc1
IC50 (PC-3): 2.21 µM | IC50 (PANC-1): 0.98 µM | IC50 (HT-29): 1.81 µM

O=C1/C(=C/c2ccsc2)CCC/C1=C\c1ccsc1
IC50 (PC-3): 14.6 µM | IC50 (PANC-1): 17.4 µM | IC50 (HT-29): 17.3 µM

O=C1/C(=C/c2ccc(Cl)cc2)CC/C1=C\c1ccc(Cl)cc1
IC50 (PC-3): 25 µM | IC50 (PANC-1): 23.2 µM | IC50 (HT-29): 15.9 µM

O=C1/C(=C/c2ccc(Br)cc2)CNC/C1=C\c1ccc(Br)cc1
IC50 (PC-3): 1.95 µM | IC50 (PANC-1): 2.06 µM | IC50 (HT-29): 4.13 µM

O=C1/C(=C/c2ccccn2)COC/C1=C\c1ccccn1
IC50 (PC-3): 1.88 µM | IC50 (PANC-1): 3.24 µM | IC50 (HT-29): 3.28 µM

COc1ccc(/C=C2\COC/C(=C\c3ccc(OC)c(OC)c3OC)C2=O)c(OC)c1OC
IC50 (PC-3): 2.74 µM | IC50 (PANC-1): 2.67 µM | IC50 (HT-29): 2.45 µM

O=C1/C(=C/c2ccncc2)CSC/C1=C\c1ccncc1
IC50 (PC-3): 0.7 µM | IC50 (PANC-1): 1.14 µM | IC50 (HT-29): 1.29 µM

O=C1/C(=C/c2ccc(Cl)cc2)CNC/C1=C\c1ccc(Cl)cc1
IC50 (PC-3): 3.63 µM | IC50 (PANC-1): 3.73 µM | IC50 (HT-29): 6.33 µM

O=C(/C=C/c1ccc(O)cc1)/C=C/c1ccc(O)cc1
IC50 (PC-3): 9.68 µM | IC50 (PANC-1): 13.6 µM | IC50 (HT-29): 9.38 µM

O=C1/C(=C/c2ccc(Cl)cc2)CCC/C1=C\c1ccc(Cl)cc1
IC50 (PC-3): 11.3 µM | IC50 (PANC-1): 11.8 µM | IC50 (HT-29): 7.75 µM

COc1cc(/C=C/C(=O)/C=C/c2cc(OC)c(O)c(OC)c2)cc(OC)c1O
IC50 (PC-3): 3.41 µM | IC50 (PANC-1): 2.23 µM | IC50 (HT-29): 2.24 µM

COc1ccc(C=C2CSCC(=Cc3ccc(OC)c(OC)c3OC)C2=O)c(OC)c1OC
IC50 (PC-3): 3.78 µM | IC50 (PANC-1): 4.71 µM | IC50 (HT-29): 2.89 µM

COc1ccc(/C=C2\CCC/C(=C\c3ccc(OC)c(OC)c3)C2=O)cc1OC
IC50 (PC-3): 5.2 µM | IC50 (PANC-1): 4.46 µM | IC50 (HT-29): 4 µM

O=C1/C(=C/c2ccncc2)CC/C1=C\c1ccncc1
IC50 (PC-3): 5.58 µM | IC50 (PANC-1): 7.88 µM | IC50 (HT-29): 7.58 µM

O=C1/C(=C/c2ccncc2)CCC/C1=C\c1ccncc1
IC50 (PC-3): 2.12 µM | IC50 (PANC-1): 2.18 µM | IC50 (HT-29): 2.35 µM

O=C(/C=C/c1ccc(F)cc1)/C=C/c1ccc(F)cc1
IC50 (PANC-1): 12.5 µM | IC50 (HT-29): 9.35 µM

COc1cc(/C=C2\CC/C(=C\c3cc(OC)c(O)c(OC)c3)C2=O)cc(OC)c1O
IC50 (PC-3): 9.98 µM | IC50 (PANC-1): 9.63 µM | IC50 (HT-29): 7.8 µM

O=C1/C(=C/c2cccnc2)CCC/C1=C\c1cccnc1
IC50 (PC-3): 2.16 µM | IC50 (PANC-1): 2.5 µM | IC50 (HT-29): 1.99 µM

COc1ccc(/C=C2\CC/C(=C\c3ccc(OC)c(OC)c3OC)C2=O)c(OC)c1OC
IC50 (PC-3): 18.7 µM | IC50 (PANC-1): 22.7 µM | IC50 (HT-29): 19.8 µM

O=C1/C(=C/c2ccsc2)CSC/C1=C\c1ccsc1
IC50 (PC-3): 4.13 µM | IC50 (PANC-1): 7.49 µM | IC50 (HT-29): 6.75 µM

COc1ccc(/C=C2\CCC/C(=C\c3ccc(OC)c(OC)c3OC)C2=O)c(OC)c1OC
IC50 (PC-3): 8.22 µM | IC50 (PANC-1): 11.6 µM | IC50 (HT-29): 7.14 µM

COc1ccc(/C=C2\CCC/C(=C\c3ccc(OC)cc3)C2=O)cc1
IC50 (PC-3): 12.3 µM | IC50 (PANC-1): 15.9 µM | IC50 (HT-29): 13.7 µM

O=C1/C(=C/c2ccc(F)cc2)CCC/C1=C\c1ccc(F)cc1
IC50 (PC-3): 11.9 µM | IC50 (PANC-1): 10.4 µM | IC50 (HT-29): 7.56 µM

O=C1/C(=C/c2ccccn2)CC/C1=C\c1ccccn1
IC50 (PC-3): 2.94 µM | IC50 (PANC-1): 5.19 µM | IC50 (HT-29): 5.36 µM

O=C1/C(=C/c2ccc(O)cc2)CCC/C1=C\c1ccc(O)cc1
IC50 (PC-3): 13.2 µM | IC50 (PANC-1): 13.2 µM | IC50 (HT-29): 11.7 µM

COc1cc(C=C2CSCC(=Cc3cc(OC)c(O)c(OC)c3)C2=O)cc(OC)c1O
IC50 (PC-3): 1.13 µM | IC50 (PANC-1): 2.2 µM | IC50 (HT-29): 1.73 µM

O=C1/C(=C/c2ccsc2)CC/C1=C\c1ccsc1
IC50 (PC-3): 23 µM | IC50 (PANC-1): 27.9 µM | IC50 (HT-29): 19.7 µM

COc1ccc(C=C2CSCC(=Cc3ccc(OC)cc3)C2=O)cc1
IC50 (PC-3): 8.46 µM | IC50 (PANC-1): 10.9 µM | IC50 (HT-29): 7.93 µM

O=C1/C(=C/c2ccc(F)cc2)CC/C1=C\c1ccc(F)cc1
IC50 (PC-3): 19 µM | IC50 (PANC-1): 19.7 µM | IC50 (HT-29): 14.4 µM

COc1cc(/C=C/C(=O)/C=C/c2ccc(O)c(OC)c2)ccc1O
IC50 (PC-3): 4.2 µM | IC50 (PANC-1): 4.62 µM | IC50 (HT-29): 2.94 µM

COc1ccc(/C=C/C(=O)/C=C/c2ccc(OC)c(OC)c2OC)c(OC)c1OC
IC50 (PC-3): 5.93 µM | IC50 (PANC-1): 9.22 µM | IC50 (HT-29): 5.09 µM

COc1ccc(/C=C2\CC/C(=C\c3ccc(OC)c(OC)c3)C2=O)cc1OC
IC50 (PC-3): 9.3 µM | IC50 (PANC-1): 13.7 µM | IC50 (HT-29): 13.5 µM

COc1cc(/C=C2\CCC/C(=C\c3cc(OC)c(O)c(OC)c3)C2=O)cc(OC)c1O
IC50 (PC-3): 4.14 µM | IC50 (PANC-1): 2.63 µM | IC50 (HT-29): 2.7 µM

COc1cc(/C=C2\CC/C(=C\c3ccc(O)c(OC)c3)C2=O)ccc1O
IC50 (PC-3): 15.5 µM | IC50 (PANC-1): 15.5 µM | IC50 (HT-29): 9.7 µM

COc1cc(/C=C2\COC/C(=C\c3cc(OC)c(O)c(OC)c3)C2=O)cc(OC)c1O
IC50 (PC-3): 0.91 µM | IC50 (PANC-1): 1.72 µM | IC50 (HT-29): 1.44 µM

O=C1/C(=C/c2ccc(Br)cc2)CC/C1=C\c1ccc(Br)cc1
IC50 (PC-3): > 30 µM | IC50 (PANC-1): 25.3 µM | IC50 (HT-29): 19.9 µM

O=C1/C(=C/c2ccncc2)COC/C1=C\c1ccncc1
IC50 (PC-3): 1.83 µM | IC50 (PANC-1): 2.96 µM | IC50 (HT-29): 4.17 µM

O=C1/C(=C/c2ccc(O)cc2)COC/C1=C\c1ccc(O)cc1
IC50 (PC-3): 7.28 µM | IC50 (PANC-1): 11.1 µM | IC50 (HT-29): 3.86 µM

O=C1/C(=C/c2ccsc2)COC/C1=C\c1ccsc1
IC50 (PC-3): 6.59 µM | IC50 (PANC-1): 10.8 µM | IC50 (HT-29): 8.94 µM

COc1ccc(/C=C/C(=O)/C=C/c2ccc(OC)c(OC)c2)cc1OC
IC50 (PC-3): 2.98 µM | IC50 (PANC-1): 3.39 µM | IC50 (HT-29): 2.17 µM

O=C(/C=C/c1ccc(O)c(O)c1)/C=C/c1ccc(O)c(O)c1
IC50 (PC-3): 8.99 µM | IC50 (PANC-1): 13.4 µM | IC50 (HT-29): 9.02 µM

O=C1/C(=C/c2ccc(F)cc2)CNC/C1=C\c1ccc(F)cc1
IC50 (PC-3): 2.87 µM | IC50 (PANC-1): 3.15 µM | IC50 (HT-29): 3.26 µM

O=C1/C(=C/c2ccc(Br)cc2)CCC/C1=C\c1ccc(Br)cc1
IC50 (PC-3): 13.6 µM | IC50 (PANC-1): 12.2 µM | IC50 (HT-29): 9.19 µM

O=C(/C=C/c1ccc(Br)cc1)/C=C/c1ccc(Br)cc1
IC50 (PC-3): 23.1 µM | IC50 (PANC-1): 20.8 µM | IC50 (HT-29): 14 µM
